From PubChem BioAssay
Most compounds without a hit are left out; they make up all but 2.4% or so of the library.
HKDC1 inh: HKDC1 (human) hexokinase inhibition | Q2TB90 | recombinant HKDC1, G6PDH/diaphorase resazurin coupled fluorescence | inhibition, % at 20 µM | hit rate 0.16% among 340,000 | AID 493160;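 active means inhibition above about 35% when tested at 20 µM, limit read from the data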;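 further: plate controls were DMSO wells with enzyme for no effect and DMSO wells lacking enzyme for full effect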
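Assay system: in-house recombinant HK5 (HKDC1) enzyme. Input: HKDC1 at 5 µg/mL. Medium: Tris pH 8.0 buffer with MgCl2, Tween-20, BSA, BME. Dosing: single 20 µM dose. Schedule: 90 min reaction incubation at room temperature, dark. Signal: resazurin-to-resorufin fluorescence via G6PDH and diaphorase coupling, 525/613 nm. Controls: DMSO-enzyme wells negative, buffer-substituted wells positive.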
SUMO HTRF inh: SUMOylation inhibition; hit rate 0.36% among 290,000; P63279; inhibition, % at 35 µM; HTRF SUMOylation assay, SAE1/SAE2 + UBC9, in vitro; AID 2006; in the data active means inhibition above about 50%, passing the limit was not always enough
Target sequence (P63279 whole entry, looked up): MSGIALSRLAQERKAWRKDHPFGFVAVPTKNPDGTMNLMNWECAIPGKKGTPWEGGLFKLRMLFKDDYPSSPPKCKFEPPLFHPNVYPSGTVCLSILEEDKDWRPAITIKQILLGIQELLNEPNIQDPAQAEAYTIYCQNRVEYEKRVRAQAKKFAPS
APOBEC3A inh: blocks human APOBEC3A ssDNA deamination; P31941; recombinant A3A, FAM/TAMRA ssDNA deamination fluorescence; inhibition, % at 20 µM; hit rate 0.41% among 330,000;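 active means at least 40% inhibition at 20 µM here, with at most 30% in a related deaminase screen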;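 further: plate controls were A3A with DMSO for no effect and wells lacking A3A enzyme for full effect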
Target sequence (P31941 whole entry, looked up): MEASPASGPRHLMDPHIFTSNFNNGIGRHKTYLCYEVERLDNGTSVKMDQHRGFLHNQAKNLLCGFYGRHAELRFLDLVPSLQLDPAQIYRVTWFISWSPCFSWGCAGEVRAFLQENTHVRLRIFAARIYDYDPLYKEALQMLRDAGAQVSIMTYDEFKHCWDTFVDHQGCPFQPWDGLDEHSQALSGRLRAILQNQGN
PfGluPho inh: PfG6PD (Plasmodium falciparum) enzyme inhibition. PfGluPho enzyme, NADPH resazurin-diaphorase fluorescence. inhibition, % at 20 µM. hit rate 0.78% among 350,000;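 active means inhibition reaching at least a set limit at 20 µM in the primary screen, cut at about 59% in these data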;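 further: 0% = DMSO wells with substrate and 100% = DMSO wells lacking glucose-6-phosphate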
A3G deaminase: APOBEC3G (human) deaminase inhibition; Q9HC16; AID 493012; inhibition, % at 20 µM; recombinant A3G, ssDNA deamination FAM/TAMRA fluorescence; hit rate 0.28% among 330,000;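 active means inhibition of at least 40% at 20 µM, with no more than 30% in the related APOBEC3A deaminase screen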;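 further: plate controls were DMSO wells with A3G for no effect and wells lacking A3G enzyme for full effect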
PfM18AAP inh: PfM18AAP enzyme inhibition. inhibition, % at 7.35 µM. hit rate 1.2% among 290,000. recombinant PfM18AAP, H-Glu-NHMec fluorogenic cleavage. AID 1822;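 active means inhibition above the campaign mean inhibition over all tested compounds plus 3 SD, cut at about 28% in these data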;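 further: 0% = plate median of test compound wells and 100% = 2 mM ZnCl2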
A3A conf: APOBEC3A (human) deaminase inhibition, confirmed | shares compounds with APOBEC3A inh | recombinant A3A, ssDNA deaminase UDG fluorescence assay | inhibition, % at 20 µM | hit rate 63% among 1,400 | AID 493151;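 active means inhibition reaching a set limit, 80% of the first screen's cutoff, at 20 µM in any replicate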;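 further: plate controls were DMSO wells with A3A for no effect and wells lacking A3A enzyme for full effect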
UDG ctr A3A: inhibits UDG, flagging false APOBEC3A inhibitors | 1,000 tested, under 10 active | shares compounds with APOBEC3A inh | inhibition, % at 20 µM | UDG counterscreen, FAM/TAMRA uracil oligo fluorescence; call rule not given here
* marks the source's active call; other numbers are inactive results; . = no result given.

SMILES	HKDC1 inh	SUMO HTRF inh	APOBEC3A inh	PfGluPho inh	A3G deaminase	PfM18AAP inh	A3A conf	UDG ctr A3A
O=C(NCc1ccccc1CN1CCCCC1)c1ccccc1N1CCCC1=O	-5	.	57*	-2	14	.	61*	-3
Cc1ccc(CNC(=O)c2cc3c(=O)n4ccccc4nc3n(Cc3ccco3)c2=N)cc1	9	20	1	30	-3	.	.	.
COc1ccc(C=NCCC2(O)CC(C)N(C)CC2C)cc1 (stereo unspecified)	-4	15	48*	-1	1	0	1	.
C/C(N)=C(/C#N)C(=O)CSc1nc2ccccc2c(=O)n1Cc1ccc(F)cc1	3	11	47*	8	15	-12	26	.
CSc1ccc(CSCC(=O)N2CCN(S(=O)(=O)c3ccc(C)cc3C)CC2)cc1	5	.	-2	0	-2	.	.	.
Cc1cc2nc(-c3ccc(SCC(=O)Nc4nccs4)nc3)[nH]c2cc1C	-10	11	.	-2	.	0	.	.
CC1CCCN(C(=O)COC(=O)COc2ccc(Cl)cc2)C1 (stereo unspecified)	-6	.	-2	1	0	.	.	.
O=C(NCc1ccccc1)c1ccc(N2CCC3(CC2)CC(c2ccccc2)=NO3)c([N+](=O)[O-])c1	0	-5	-1	8	-7	10	.	.
O=C(NCC1COc2ccccc2O1)c1cc(S(=O)(=O)N2CCOCC2)c(Cl)cc1Cl (stereo unspecified)	2	.	42*	-15	4	.	1	.
C/C(=N\Nc1ccc(Cl)c(C(=O)O)c1)c1cccs1	-3	37	42*	8	16	9	23	.
COc1ccc(NC(=O)COc2ccc(/C=C/c3cccc[n+]3C)cc2OC)cc1	-6	14	86*	-2	26	9	75*	-1
Cc1ccccc1COc1ccc(-c2nnn(CC(=O)O)n2)cc1	-1	1	40*	-7	-1	3	23	2
O=C(c1ccc(Cl)c(S(=O)(=O)N2CCCC2)c1)N1CCN(Cc2ccccc2)CC1	1	.	.	-15	.	.	.	.
CSc1nc2ccc(NC(=O)c3c(-c4ccccc4)noc3C)cc2s1	2	3	-1	-12	-3	-2	.	.
O=C(Nc1ncccn1)c1cc(-c2cccc(Br)c2)nc2ccccc12	-11	-8	-1	-1	-2	6	.	.
COc1ccccc1N1C(=O)C(Cl)=C(Nc2ccccc2O)C1=O	-1	24	.	39	.	15	.	.
N#Cc1ccccc1S(=O)(=O)N1CCN(C(=O)c2cc3c(s2)CCC3)CC1	0	.	51*	-7	14	.	36*	1
CC(C)(C)N(Cc1ccccc1)C(=O)CN1C(=O)c2ccccc2S1(=O)=O	-1	.	45*	-1	1	.	38*	2
CC(C)CC1CCCCC1OC(=O)C[N+]1(C)CCCCC1 (stereo unspecified)	-15	18	81*	-6	20	-13	75*	-3
Cc1ccc(Nc2nc(C(=O)N3CCC(C(=O)NCCN4CCOCC4)CC3)cs2)cc1	3	-1	2	5	-1	-1	.	.
C[N+]1(CC(=O)OCCCC2CCCCC2)CCCC1	-4	2	69*	-10	15	-10	76*	-1
NS(=O)(=O)c1cccc(NC(=O)COC(=O)CCc2ccccc2)c1	-9	-18	7	11	-4	3	.	.
Cc1ccsc1/C=N/n1c(-c2cccnc2)n[nH]c1=S	2	-4	-7	28	40	13	.	.
CCOc1cc(/C=C(\C#N)C(=O)NCC2CCCO2)ccc1OCC(N)=O (stereo unspecified)	-3	18	51*	3	13	-3	43*	-2
CCN1CCN(c2ccc(NC(=O)c3ccc4c(c3)OCCO4)cc2C)CC1	-6	.	74*	18	19	.	73*	-1
